From paper PMC5766731 (Clinical Pharmacokinetics, 2017)

Tests used:
[1] = Part I single ascending-dose pharmacokinetics; format: in vivo, human; settings: for t max / AUCt / AUC∞ / C max / CL/F_obs / V z/F_obs / t ½ / λz: part I, fasted; for t max: mean (range) per footnote; for AUCt / AUC∞ / C max / CL/F_obs / V z/F_obs / t ½ / λz: mean ± SD
[2] = test system: serum erythropoietin (EPO), hemoglobin, hematocrit, reticulocyte count; test: Part III pharmacodynamics; format: in vivo, human; settings: single 150 mg
How it was run: (§1)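 Serum EPO, hemoglobin, hematocrit and reticulocyte count were measured in blood taken before and after oral dosing. Regimens: part I single fasted doses 10–300 mg vs placebo; part II 100–300 mg on Days 1, 3, 5 vs placebo; part III single 150 mg, fasted vs fed, men and women. EPO expressed baseline-corrected. Post-dose vs baseline compared by paired two-sided t test, α = 0.05.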

[3] = test system: serum erythropoietin (EPO), hemoglobin, hematocrit, reticulocyte count; test: Part I pharmacodynamics; format: in vivo, human; settings: for mean serum EPO C max: placebo 9.6 mIU/L
How it was run: as §1

[4] = mice, oral route; cited from earlier work
[5] = Part II multiple ascending-dose pharmacokinetics; format: in vivo, human
How it was run: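 Four panels of eight (six drug, two placebo) were dosed orally, fasted, with 100, 150, 200 or 300 mg on Days 1, 3 and 5. Blood was taken pre-dose and at 0.5–36 h after the Day 1 and Day 5 doses, pre-dose and 12, 24 and 36 h after Day 3, and 48 and 72 h after Day 5. Diluted-blood LC-MS/MS (LLOQ 2 ng/mL). Accumulation index was derived.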

## O=C(O)CNC(=O)c1c(O)c2ccccc2n(OCC2CC2)c1=O [ZYAN1]
[1]; 30-fold single dose range, slight deviation at higher doses
  dose proportionality of C max and AUC: almost dose-proportional increase
[1]; across single doses 10-300 mg
  V d, range: 28 to 47 L
  apparent oral CL, range: 2 to 2.9 L/h
[1]; single oral dose 10 mg
  t max: 2.50 (1.50–3.00) h
  AUCt: 3597.269 ± 549.116 ng·h/mL
  AUC∞: 3659.531 ± 551.508 ng·h/mL
  C max: 566.467 ± 163.031 ng/mL
  CL/F_obs: 2784.592 ± 417.679 mL/h
  V z/F_obs: 27,683.707 ± 4805.113 mL
  t ½: 6.976 ± 1.390 h
  λz: 0.102 ± 0.019 h⁻¹
[1]; single oral dose 25 mg
  t max: 1.25 (1.00–2.50) h
  AUCt: 9177.789 ± 2359.163 ng·h/mL
  AUC∞: 9269.839 ± 2396.986 ng·h/mL
  C max: 1634.500 ± 299.429 ng/mL
  CL/F_obs: 2870.759 ± 817.646 mL/h
  V z/F_obs: 27,950.696 ± 5329.29 mL
  t ½: 6.917 ± 0.923 h
  λz: 0.102 ± 0.016 h⁻¹
[1]; single oral dose 50 mg
  t max: 2.25 (1.00–5.00) h
  AUCt: 24,518.328 ± 5125.235 h·ng/mL
  AUC∞: 24,847.379 ± 5242.290 h·ng/mL
  C max: 2959.333 ± 686.898 ng/mL
  CL/F_obs: 2084.748 ± 417.943 mL/h
  V z/F_obs: 30,578.971 ± 10,323.282 mL
  t ½: 10.434 ± 3.857 h
  λz: 0.074 ± 0.024 h⁻¹
[1]; single oral dose 100 mg
  t max: 2.25 (1.00–5.00) h
  AUCt: 46,844.762 ± 13,259.837 h·ng/mL
  AUC∞: 47,320.651 ± 13,358.696 h·ng/mL
  C max: 6745.000 ± 1958.132 ng/mL
  CL/F_obs: 2271.507 ± 686.413 mL/h
  V z/F_obs: 33,572.508 ± 10,971.959 mL
  t ½: 10.685 ± 3.249 h
  λz: 0.071 ± 0.023 h⁻¹
[1]; single oral dose 150 mg
  t max: 3.00 (2.50–5.00) h
  AUCt: 54,401.071 ± 12,592.181 h·ng/mL
  AUC∞: 54,672.481 ± 12,686.075 h·ng/mL
  C max: 8119.333 ± 1269.627 ng/mL
  CL/F_obs: 2891.042 ± 782.208 mL/h
  V z/F_obs: 46,536.434 ± 9434.457 mL
  t ½: 11.357 ± 1.616 h
  λz: 0.062 ± 0.008 h⁻¹
[1]; single oral dose 200 mg
  t max: 2.25 (1.50–5.00) h
  AUCt: 76,515.016 ± 6992.709 h·ng/mL
  AUC∞: 76,728.333 ± 7061.227 h·ng/mL
  C max: 12,080.667 ± 3430.123 ng/mL
  CL/F_obs: 2625.566 ± 248.239 mL/h
  V z/F_obs: 36,035.031 ± 6400.263 mL
  t ½: 9.502 ± 1.270 h
  λz: 0.074 ± 0.01 h⁻¹
[1]; single oral dose 300 mg
  t max: 2.00 (1.00–5.00) h
  AUCt: 115,898.815 ± 45,549.563 h·ng/mL
  AUC∞: 116,226.587 ± 45,834.174 h·ng/mL
  C max: 17,858.333 ± 2899.189 ng/mL
  CL/F_obs: 2835.924 ± 799.195 mL/h
  V z/F_obs: 38,836.681 ± 12,903.706 mL
  t ½: 9.484 ± 1.325 h
  λz: 0.074 ± 0.011 h⁻¹
[1]; single doses 10-300 mg
  t ½, range: 6.9 to 11.3 h
[1]; single doses 10-300 mg (30-fold range)
  median time to C max (t max): approximately 2.5 h
[2]
  mean serum EPO concentrations, fasted vs fed: no apparent difference
[2]; fasted or fed
  mean serum EPO concentrations, male vs female subjects: no apparent difference
[3]; doses up to 150 mg
  EPO response vs placebo: not markedly different from placebo
[3]; single dose 10 mg
  mean serum EPO C max: 6.6 mIU/L
[3]; single dose 300 mg
  mean serum EPO C max: 79.9 mIU/L
[3]; single dose, as early as
  initiation of EPO rise after ZYAN1 administration: 6 h
[3]; single dose, more consistent from 100 mg and above
  hemoglobin increase observed in most of the subjects: > 0.5 gm%
[4]
  tolerated dose, single-dose study: up to 300 mg/kg
[5]; 100, 150, 200, 300 mg, first or fifth day of dosing
  median t max, range: 1.5 to 3.0 h
[5]; after first and third dose of 100, 150, 200, 300 mg, alternate-day dosing
  accumulation of the drug: no accumulation of the drug was observed
[5]; in vivo
  mean terminal t ½: approximately 10 h
